Measured values from ChEMBL document CHEMBL5653620, “Activating the Wnt/β-Catenin Pathway for the Treatment of Melanoma--Application of LY2090314, a Novel Selective Inhibitor of Glycogen Synthase Kinase-3” (PLoS One, 2015).
Calls of active or inactive are those of the source. The calls are words filed in the database; no cut-off is given here.

Legend:
M14 [1] = assay: Induction of apoptosis in human M14 cells assessed as increase in caspase3/7 activation at 5 to 40 nM after 72 hrs by Caspase-Glo assay; assay type: functional, cell-based; conditions: dose 5-40 nM
How it was run: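 Cells were plated at 2,000 per well and allowed to adhere overnight. Medium was then replaced with growth medium containing 2% FBS, and cells were exposed to agent for 72 h. Caspase 3/7 activity was measured by Caspase-Glo luminescence.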

LNCaP = assay: Antiproliferative activity against human LNCaP assessed as reduction in cell viability incubated for 72 hrs by CellTitre-Glo assay; assay type: functional, cell-based
How it was run: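 Cells seeded at 2,000/well, adhered overnight, then given medium with 2% FBS containing test agents at 0.5 nmol/L to 10 μmol/L for 72 h. Viability read by CellTiter-Glo luminescence. IC50 derived by nonlinear regression with a sigmoidal dose-response fit.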

M14 [2] = assay: Antiproliferative activity against human M14 cells transfected with beta-catenin shRNA assessed as reduction in cell viability incubated for 72 hrs by CellTitre-Glo assay; assay type: functional, cell-based
How it was run: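 A375 or M14 cells were transduced with lentiviral shRNA particles (target or control) at MOI 2 with polybrene 8 μg/ml. Puromycin selection at 2 μg/ml began 48 h later, and knockdown was checked by immunoblot. Cells were seeded at 2,000 per well in 2% FBS medium, exposed to agents for 72 h, and read by CellTiter-Glo.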

A-375 [3] = assay: Antitumor activity against human A-375 cells xenografted in CD1 nu/nu mouse assessed decrease in tumor volume at 25 mg/kg, iv q3d; assay type: functional, organism-based
How it was run: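 Female 6–8 week athymic nude mice received 5 million A375 cells s.c. in the flank with matrigel (1:1). At tumors of ~100 mm2, mice were randomized to agent 25 mg/kg i.v. Q3D or vehicle (20% Captisol/0.01N HCl). Caliper tumor volume ((a2 x b)/2) and body weight were recorded twice weekly. Repeated-measures ANOVA was fit by mixed model.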

NCI-H460 = assay: Antiproliferative activity against human H460 assessed as reduction in cell viability incubated for 72 hrs by CellTitre-Glo assay; assay type: functional, cell-based; conditions: NCI-H460, 72 h
How it was run: (§1)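 Cells seeded at 2,000 per well and left to adhere overnight. After 24 h, medium was switched to growth medium with 2% FBS. Test agent was added at 0.5 nmol/L to 10 μmol/L for 72 h. Viability was read by CellTiter-Glo luminescence. IC50 came from nonlinear regression sigmoidal dose-response fits.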

A-375 [4] = assay: Effect on RAS signaling in human A-375 cells assessed as effect on phosphorylation of MEK at 20 nM measured up to 8 hrs by western blot analysis; assay type: cell-based
How it was run: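 Parental and vemurafenib-resistant A375 cells were treated for up to 8 h. Lysis was on ice in 1% Triton X100, 25 mM Tris pH 7.5, 150 mM NaCl, EDTA/EGTA and protease/phosphatase inhibitors. Proteins were run on 4–20% SDS-PAGE and blotted to nitrocellulose. pMEK antibody was used at 1:1000 overnight at 4°C, with HRP secondary and chemiluminescence detection.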

A-375 [5] = assay: Antiproliferative activity against human A-375 cells transfected with GSK3beta shRNA assessed as reduction in cell viability at 4.5 nM incubated for 72 hrs by CellTitre-Glo assay; assay type: functional, cell-based
A-375 [6] = assay: Antiproliferative activity against human vemurafenib-resistant A-375 cells harboring BRAF V600E mutation assessed as reduction in cell viability incubated for 72 hrs by CellTitre-Glo assay; assay type: functional, cell-based; conditions: A-375, 72 h
How it was run: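 Resistant A375 or M14 lines were derived by growth in vemurafenib over 3 months. Cells were seeded at 2,000 per well and allowed to adhere overnight, then moved to 2% FBS growth medium. Agents were added at 0.5 nmol/L–10 μmol/L for 72 h. Viability was read by CellTiter-Glo, and IC50 was taken from sigmoidal nonlinear regression.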

A-375 [7] = assay: Induction of apoptosis in human A-375 cells assessed as increase in cleave-PARP protein expression at 5 to 15 nM after 72 hrs by sandwich ELISA analysis; assay type: functional, cell-based; conditions: dose 5-15 nM
How it was run: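 Cells were plated at 250,000 per well in 6-well plates and left overnight. Fresh medium containing agent at 5 or 15 nM final was added for 72 h. Cleaved PARP (Asp214) was measured by sandwich ELISA on 50 μg total protein and expressed relative to DMSO-treated cells.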

COLO 205 = assay: Antiproliferative activity against human COLO 205 assessed as reduction in cell viability incubated for 72 hrs by CellTitre-Glo assay; assay type: functional, cell-based; conditions: COLO 205, 72 h; how it was run: as §1
A-375 [8] = assay: Antitumor activity against human A-375 cells xenografted in CD1 nu/nu mouse assessed increase in Axin2 mRNA expression at 25 mg/kg, iv measured after 2 and 4 post dose by RT-PCR analysis; assay type: functional, organism-based
How it was run: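 Mice bearing A375 tumors of ~200 mm2 received 25 mg/kg i.v. Tumors were collected at 1, 2, 4, 6, 8 and 24 h post dose into RNAlater. Tissue was homogenized in RLT buffer and RNA extracted with DNase treatment. Axin2 mRNA was quantified by real-time PCR using the standard curve method.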

MDA-MB-231 = assay: Antiproliferative activity against human MDA-MB-231 assessed as reduction in cell viability incubated for 72 hrs by CellTitre-Glo assay; assay type: functional, cell-based; conditions: MDA-MB-231, 72 h; how it was run: as §1
[9] = target: Glycogen synthase kinase-3 (Homo sapiens) (UniProt P49840+P49841); assay: Inhibition of GSK3 in human A-375 cells assessed as increase in free beta-catenin at 20 nM for 48 hrs by immunoprecipitation analysis; assay type: cell-based
How it was run: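 Free β-catenin measured as the fraction binding the E-cadherin C-terminus. Lysate (300 μg protein) incubated with 10 μg His-Flag-E-cadherin, then captured overnight at 4°C on anti-FLAG M2 affinity gel. Resin washed 3 times in lysis buffer and eluted in reducing loading buffer. Bound β-catenin detected by immunoblot.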

A549 = assay: Antiproliferative activity against human A549 assessed as reduction in cell viability incubated for 72 hrs by CellTitre-Glo assay; assay type: functional, cell-based; conditions: A549, 72 h; how it was run: as §1
[10] = Half life in mouse plasma CD1 nu/nu mouse at 5 mg/kg, iv measured up to 120 mins by HPLC/MS analysis; assay type: ADME, organism-based
How it was run: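 Non-tumor-bearing CD1 nu/nu mice were dosed i.v. at 5 mg/kg. Blood was taken by cardiac puncture at 5, 15, 30, 60 and 120 min and centrifuged at 5,000 x g for 10 min. Plasma drug levels were measured by HPLC with mass spectrometry.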

HCT-116 = assay: Antiproliferative activity against human HCT-116 assessed as reduction in cell viability incubated for 72 hrs by CellTitre-Glo assay; assay type: functional, cell-based; conditions: HCT-116, 72 h; how it was run: as §1
M14 [11] = assay: Antiproliferative activity against human M14 cells harboring BRAF V600E mutation assessed as reduction in cell viability incubated for 72 hrs by CellTitre-Glo assay; assay type: functional, cell-based; conditions: M14, 72 h; how it was run: as §1
[12] = Antiproliferative activity against human MEXF1792 cells harboring NRAS G13D mutation assessed as reduction in cell viability incubated for 72 hrs by CellTitre-Glo assay; assay type: functional, cell-based; conditions: MEXF1792, 72 h; how it was run: as §1
[13] = Antiproliferative activity against human MEXF276 cells harboring BRAF V600E mutation assessed as reduction in cell viability incubated for 72 hrs by CellTitre-Glo assay; assay type: functional, cell-based; conditions: MEXF276, 72 h; how it was run: as §1
MCF7 = assay: Antiproliferative activity against human MCF7 assessed as reduction in cell viability incubated for 72 hrs by CellTitre-Glo assay; assay type: functional, cell-based; conditions: MCF7, 72 h; how it was run: as §1

Sequence of Glycogen synthase kinase-3 (Homo sapiens) (P49840 whole entry, looked up): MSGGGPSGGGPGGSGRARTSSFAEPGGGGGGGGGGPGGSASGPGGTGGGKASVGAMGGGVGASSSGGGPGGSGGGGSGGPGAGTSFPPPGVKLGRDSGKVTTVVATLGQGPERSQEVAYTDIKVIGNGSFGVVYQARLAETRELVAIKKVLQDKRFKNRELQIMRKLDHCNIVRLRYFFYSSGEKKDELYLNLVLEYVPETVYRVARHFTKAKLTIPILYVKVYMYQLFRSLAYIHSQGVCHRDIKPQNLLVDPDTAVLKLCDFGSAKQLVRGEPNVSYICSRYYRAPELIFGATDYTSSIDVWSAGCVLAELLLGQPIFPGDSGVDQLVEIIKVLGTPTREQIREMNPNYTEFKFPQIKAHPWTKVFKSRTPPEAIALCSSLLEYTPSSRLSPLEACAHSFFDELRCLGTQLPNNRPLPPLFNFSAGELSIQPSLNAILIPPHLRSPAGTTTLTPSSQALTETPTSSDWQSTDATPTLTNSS
Sequence of Glycogen synthase kinase-3 (Homo sapiens) (P49841 whole entry, looked up): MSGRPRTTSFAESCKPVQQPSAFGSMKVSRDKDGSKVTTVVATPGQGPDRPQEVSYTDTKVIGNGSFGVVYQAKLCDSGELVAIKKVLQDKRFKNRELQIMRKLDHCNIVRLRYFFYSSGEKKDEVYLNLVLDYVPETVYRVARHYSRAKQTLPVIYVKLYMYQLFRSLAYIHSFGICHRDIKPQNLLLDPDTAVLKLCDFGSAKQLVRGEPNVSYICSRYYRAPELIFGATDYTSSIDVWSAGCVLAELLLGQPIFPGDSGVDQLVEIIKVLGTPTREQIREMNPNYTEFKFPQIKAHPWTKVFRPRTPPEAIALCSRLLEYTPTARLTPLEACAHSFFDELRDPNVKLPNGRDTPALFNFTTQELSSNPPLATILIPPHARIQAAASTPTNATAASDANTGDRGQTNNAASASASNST

IC50 (LNCaP): 0.15 µM | IC50 (NCI-H460): 13.2 µM | IC50 (A-375 [6]): 0.008 µM | IC50 (COLO 205): 11.3 µM | IC50 (MDA-MB-231): > 20 µM | inhibition [9]: Active | IC50 (A549): 9.96 µM | half-life [10]: 36 min | IC50 (HCT-116): 10.5 µM | IC50 (MCF7): > 20 µM
SMILES: O=C1NC(=O)C(c2cnc3ccccn23)=C1c1cn2c3c(cc(F)cc13)CN(C(=O)N1CCCCC1)CC2 [LY-2090314]
Activity (M14 [1]): Active | Activity (M14 [2]): Active | Activity (A-375 [3]): Active | Activity (A-375 [4]): inactive | Activity (A-375 [5]): Active | Activity (A-375 [7]): Active | Activity (A-375 [8]): Active | IC50 (M14 [11]): 0.007 µM | IC50 [12]: 0.046 µM | IC50 [13]: 0.014 µM
